Source: PubChem BioAssay (The Scripps Research Institute Molecular Screening Center)
Only some compounds are listed: those with a hit (about 2.6% of all), similar ones and a draw of the others.
PRMT1 inh = PRMT1 (human) inhibition, primary screen; Q99873; recombinant PRMT1, activity-based probe fluorescence polarization; inhibition, % at 2.79 µM; 370,000 compounds, 1.3% hits;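 active = inhibition above about 21% made by adding two undisclosed values, limit read from the data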
SIAE primary = human SIAE inhibition, primary screen. Q9HAT2. SIAE FP-Rh probe binding, fluorescence polarization. inhibition, % at 9.66 µM. 370,000 compounds, 0.69% hits;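 active = inhibition above a cutoff: mean of compounds within the control limits plus 3 SD of those, cut at about 17% in these data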;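 also: 0% = plate median of compound wells and 100% = probe without SIAE protein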
Target sequence (Q9HAT2 whole entry, looked up): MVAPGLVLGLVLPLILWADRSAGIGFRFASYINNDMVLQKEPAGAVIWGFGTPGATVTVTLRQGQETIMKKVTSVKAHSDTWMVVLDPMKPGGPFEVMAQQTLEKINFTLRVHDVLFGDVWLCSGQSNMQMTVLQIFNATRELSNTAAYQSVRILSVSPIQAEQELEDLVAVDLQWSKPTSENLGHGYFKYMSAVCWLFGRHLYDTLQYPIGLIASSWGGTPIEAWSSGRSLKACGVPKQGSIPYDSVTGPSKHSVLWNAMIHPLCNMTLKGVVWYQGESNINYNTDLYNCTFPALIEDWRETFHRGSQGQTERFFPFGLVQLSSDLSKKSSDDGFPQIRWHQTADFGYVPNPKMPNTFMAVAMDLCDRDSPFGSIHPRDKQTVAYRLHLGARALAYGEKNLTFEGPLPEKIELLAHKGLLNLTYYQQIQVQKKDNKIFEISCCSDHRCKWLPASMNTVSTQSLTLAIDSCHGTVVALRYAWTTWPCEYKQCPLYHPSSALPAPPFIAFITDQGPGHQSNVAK
HTRA1 inh = blocks human HTRA1 serine peptidase; 340,000 compounds, 0.5% hits; Q92743; inhibition, % at 5.96 µM; AID 504803; recombinant HTRA1, FP-rhodamine activity-based probe, fluorescence polarization; in the data active = inhibition above about 36%;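 also: 0% = enzyme with DMSO and 100% = wells lacking enzyme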
ABHD4 inh = inhibits mouse alpha/beta hydrolase domain 4. 370,000 compounds, 0.54% hits. inhibition, % at 8.92 µM. purified mABHD4, FP-Rh probe fluorescence polarization;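 active = inhibition exceeding the mean over every tested compound plus 3 SD, cut at about 30% in these data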;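 also: 0% = plate median of compound wells and 100% = S159A mutant with DMSO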
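Material: mouse ABHD4 enzyme, wild type; Benchmarks: S159A mutant high control, sample median low control; Buffer or medium: HEPES pH 7.0, NaCl, Pluronic buffer; Signal: fluorescence polarization; Read-out: percent inhibition of probe binding, normalized to plate controls; Timing: pre-incubation 45 min, probe exposure 60 min, at 25 °C; Dosing: 8.92 µM, single dose.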
TCR CD3 inh = inhibitors of human TCR-CD3 interaction | inhibition, % at 9.4 µM | AID 651800 | 360,000 compounds, 0.37% hits | TAMRA-labeled TCR probe fluorescence, biochemical;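 also: recombinant mutant TCR 2C K166C tagged with TAMRA read by polarization; 0% = receptor in buffer alone and 100% = receptor with positive control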
BSA probe FL = counter-screen for TCR-CD3 interaction inhibitors: BSA probe. shares compounds with TCR CD3 inh. TAMRA-labeled BSA probe fluorescence counterscreen. 1,200 compounds, 10% hits. inhibition, % at 9.4 µM; in the data active = inhibition above about 23%;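 also: 0% = buffer low control and 100% = reference high control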
TCR-CD3 conf = confirmation of human TCR-CD3 interaction inhibitors. TAMRA-labeled TCR probe fluorescence binding assay. 1,200 compounds, 48% hits. inhibition, % at 9.4 µM. AID 652036. shares compounds with TCR CD3 inh
* marks the source's active call; other numbers are inactive results; · = no result shown. Rule as the data show it, unless noted: active = inhibition above about 19%; inactive = the rest.

SMILES | PRMT1 inh | SIAE primary | HTRA1 inh | ABHD4 inh | TCR CD3 inh | BSA probe FL | TCR-CD3 conf
COC(=O)c1c(C)[nH]c(O)c1C=Nc1ccc(C#N)cc1 | 10 | 9 | 1 | 9 | 41* | 2 | 6
COC(=O)[C@]12C[C@H](CC(=O)N3CCN(C(=O)C4CC4)CC3)C(=O)N(Cc3ccc4c(c3)OCO4)C1=C[C@H](COCc1ccccc1)O[C@@H]2C | 3 | 4 | · | 4 | -4 | · | ·
CCC(C)(C)c1ccc(OCCCC[n+]2cccc(C)c2C)c(C(C)(C)CC)c1 | -1 | 0 | 30 | 25 | -5 | · | ·
CCc1ccc(N2CC(C(=O)N/N=C/c3cc([N+](=O)[O-])ccc3O)CC2=O)cc1 (stereo unspecified) | 4 | -3 | · | 3 | 31* | -9 | 26*
COc1ccc(C)cc1Nc1ccc(C(=O)O)cc1[N+](=O)[O-] | -2 | -3 | 6 | 6 | 5 | · | ·
Cc1ccc(NC(=O)NNC(=O)c2cc3ccccc3cc2O)cc1C | 3 | 1 | 21 | 6 | 21* | -4 | 17
O=C(/C=C/c1ccc(F)cc1)c1cc(Br)ccc1O | 3 | 0 | -11 | 3 | -1 | · | ·
CC1(C)CC(=O)C(C=Nc2cccnc2)=C(O)C1 | -5 | 3 | 2 | -1 | -2 | · | ·
O=C(N/N=C/c1c(O)n(-c2ccc(Cl)cn2)c(=O)c2ccccc12)C1CC1 | 2 | 12 | 10 | 10 | 23* | -11 | 26*
CC(=O)C1=C(O)C(=O)N(c2ccc(S(N)(=O)=O)cc2)C1c1cccc([N+](=O)[O-])c1 (stereo unspecified) | -2 | -2 | -1 | 1 | 1 | · | ·
Oc1ccc(/C=N/N=C/c2ccc(O)c(O)c2)cc1O | 13 | 1 | 31 | 26 | 51* | -7 | 67*
Cc1cc(C)cc(NC(=O)C(OC(=O)c2ccc(NC(=O)CC#N)cc2)c2ccccc2)c1 (stereo unspecified) | -4 | -111 | -92 | -78 | 27* | -6 | 10
CN(C)c1ccc(-c2csc(C(O)c3ccc(F)cc3)n2)cc1 (stereo unspecified) | 0 | 8 | · | 12 | -3 | · | ·
COc1ccc(C2OC3=C(Nc4cc(C)c(C)cc4N3)C2=O)cc1 (stereo unspecified) | -5 | -2 | -4 | -2 | -1 | · | ·
Cc1ccc(C(=O)c2coc3ccc(O)c(Cl)c23)cc1 | 3 | 1 | -8 | -21 | 1 | · | ·
CN(C)c1ccc(-c2ccnc3c2CC(C)(C(=O)Nc2ccc(F)c(Cl)c2)O3)cc1 (stereo unspecified) | 3 | 7 | · | 5 | -13 | · | ·
CC1=NN(C(=O)CSCc2ccccc2)C(O)(c2ccc(Cl)cc2)C1 (stereo unspecified) | -3 | -2 | 34 | 1 | 20* | -6 | 7
O=C(COC(=O)c1ccc(O)cc1)Nc1cccc(S(=O)(=O)NC2=NCCC2)c1 | 4 | -6 | -2 | 3 | -6 | · | ·
O=C(CSc1nc2ccccc2c(=O)n1-c1ccc(F)c(Cl)c1)Nc1cccc(S(=O)(=O)N2CCOCC2)c1 | 2 | -57 | -35 | -44 | 22* | 7 | 19*
CN(N=Cc1ccccc1O)c1ccc2ccccc2n1 | 5 | 6 | 6 | 7 | 20* | 4 | -1
COC(=O)c1ccccc1NC(=S)NC(=O)c1ccc2c(c1)OCO2 | 5 | 3 | 3 | 3 | 45* | -1 | -1
O=C(NCCCl)NNC(=O)c1cc2ccccc2cc1O | 7 | 10 | 10 | 0 | 19* | -4 | 16
COc1ccc(S[C@]2(C(=O)N3CCCC3)CC(=O)N(P(=O)(OC)OC)[C@@H]2c2ccc(OC)cc2)cc1 | 8 | -7 | · | -7 | · | · | ·
CC1(C)CC2CC(C)(CN2S(=O)(=O)c2ccc(C(=O)Nc3cc(S(=O)(=O)N4CCOCC4)ccc3Cl)cc2)C1 (stereo unspecified) | -2 | -10 | -28 | 7 | 5 | · | ·
COc1ccc(NC(=O)NNC(=O)c2ccc3ccccc3c2O)cc1OC | 2 | 16 | -1 | 9 | 51* | -7 | 46*
SMILES | PRMT1 inh | SIAE primary | HTRA1 inh | ABHD4 inh | TCR CD3 inh | BSA probe FL | TCR-CD3 conf
CCN(CC)Cc1c(O)c(Cl)cc2c3c(c(=O)oc12)CCCC3 | 1 | -3 | -1 | 29 | 22* | -4 | -2
C=CCNC(=S)NNC(=O)c1cc(O)ccc1O | 3 | 1 | · | 21 | 38* | -10 | 23*
CN(C)c1ccc(CNC(=O)C2(C)Cc3c(-c4ccc5c(c4)OCO5)ccnc3O2)cc1 (stereo unspecified) | 2 | 3 | · | 13 | 5 | · | ·
O=C(/C(=N/O)c1ccccc1)c1ccccc1 | -3 | 3 | -3 | -8 | 3 | · | ·
Cc1nonc1NC(=O)CSc1nc(C23CC4CC(CC(C4)C2)C3)nc2ccccc12 | -1 | -7 | -6 | -4 | 20* | 4 | 9
CCOC(=O)C1=C(CC)Nc2ccccc2N=C1NC(=O)Nc1ccc(Cl)c(Cl)c1 | -3 | -101 | -93 | -100 | 79* | 20 | 54*
CC(C)(C)OC(=O)COc1cc(F)ccc1[N+](=O)[O-] | -1 | -8 | -5 | 2 | 0 | · | ·
CC(=O)N(C)C1(c2nnnn2CCOC(=O)Nc2ccc(Cl)cc2)CCCCC1 | -2 | -2 | 4 | 4 | 30* | 1 | 2
COc1cc(/C=C2\SC(=S)N(NC(=O)c3ccccc3O)C2=O)ccc1O | 5 | -98 | -183 | -159 | -87 | · | ·
CC(C)N(CCNC(=O)COc1ccc2oc3c(c2c1)CCCC3)C(C)C | -2 | 14 | -4 | 2 | 5 | · | ·
Cc1cccc(/C=N\NC(=O)c2ccc(Cl)cc2)c1O | 0 | -16 | 23 | 9 | 34* | -10 | 22*
CS(=O)(=O)Nc1ccc(-c2n[nH]c(=S)n2-c2ccccc2)cc1 | -3 | -5 | -5 | 6 | 37* | 3 | 0
COC(=O)C1(F)C(=O)NC(=O)NC1OC (stereo unspecified) | 0 | -1 | · | -1 | -1 | · | ·
CCN1CCN(C(=O)/C=C/c2ccc(C)o2)CC1 | 2 | 2 | 4 | -2 | 9 | · | ·
C=CCNC(=S)NNC(=O)c1cccn(Cc2ccc(Cl)cc2)c1=O | 2 | 5 | 11 | 17 | 36* | -7 | 18
O=C(CN1C(=O)NC2(CCOc3ccccc32)C1=O)c1ccc(F)cc1 (stereo unspecified) | -3 | 0 | -4 | -1 | 19* | 0 | 2
Cc1cc(Cl)ccc1NC(=O)CN1C(=O)NC2(CCCc3ccccc32)C1=O (stereo unspecified) | 3 | -1 | -10 | -9 | -8 | · | ·
COCCNC(=O)c1cccc(OC2CCN(Cc3ccc(C(C)C)cc3)CC2)c1 | -2 | -1 | -4 | 5 | 1 | · | ·
CC1CCN(Cc2c(O)ccc3c2O/C(=C\c2ccco2)C3=O)CC1 | · | · | 16 | · | · | · | ·
CCOC(=O)c1c(CN2CCOCC2)n(-c2ccccc2)c2cc(Br)c(O)c(CN(C)C)c12 | 1 | 6 | -11 | 3 | 8 | · | ·
